Source: ChEMBL document CHEMBL4834403, “Design and Synthesis of Novel Epigenetic Inhibitors Targeting Histone Deacetylases, DNA Methyltransferase 1, and Lysine Methyltransferase G9a with In Vivo Efficacy in Multiple Myeloma” (J Med Chem, 2021)

Key:
THLE-2 = assay: Cytotoxicity against human THLE-2 cells assessed as decrease in cell viability measured after 72 hrs by Vialight-plus cell proliferation assay; assay type: cell-based; details: thle-2, 72 h
Procedure, shortened: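 Human THLE-2 cells exposed to compound for 72 h. Cytotoxicity reported as LC50 and pLC50, averaged from at least two independent experiments on different days.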

[1] = Permeability of the compound in PBS/EtOH buffer (70:30) incubated for 18 hrs by UV plate reader based PAMPA assay; assay type: ADME; details: read-out: permeability
MM1.S = assay: Antiproliferative activity against human MM1.S cells assessed as inhibition of cell proliferation measured up to 72 hrs by CellTiter96 Aqueous one reagent based assay; assay type: functional
[2] = target: T1, Histone-lysine N-methyltransferase EHMT2 (Homo sapiens, UniProt Q96KQ7); assay: Inhibition of human G9a enzyme using histone monomethyl-H3K9 peptide as substrate incubated for 1 hr in presence of SAM by TR-FRET assay
T1 sequence (Q96KQ7 whole entry): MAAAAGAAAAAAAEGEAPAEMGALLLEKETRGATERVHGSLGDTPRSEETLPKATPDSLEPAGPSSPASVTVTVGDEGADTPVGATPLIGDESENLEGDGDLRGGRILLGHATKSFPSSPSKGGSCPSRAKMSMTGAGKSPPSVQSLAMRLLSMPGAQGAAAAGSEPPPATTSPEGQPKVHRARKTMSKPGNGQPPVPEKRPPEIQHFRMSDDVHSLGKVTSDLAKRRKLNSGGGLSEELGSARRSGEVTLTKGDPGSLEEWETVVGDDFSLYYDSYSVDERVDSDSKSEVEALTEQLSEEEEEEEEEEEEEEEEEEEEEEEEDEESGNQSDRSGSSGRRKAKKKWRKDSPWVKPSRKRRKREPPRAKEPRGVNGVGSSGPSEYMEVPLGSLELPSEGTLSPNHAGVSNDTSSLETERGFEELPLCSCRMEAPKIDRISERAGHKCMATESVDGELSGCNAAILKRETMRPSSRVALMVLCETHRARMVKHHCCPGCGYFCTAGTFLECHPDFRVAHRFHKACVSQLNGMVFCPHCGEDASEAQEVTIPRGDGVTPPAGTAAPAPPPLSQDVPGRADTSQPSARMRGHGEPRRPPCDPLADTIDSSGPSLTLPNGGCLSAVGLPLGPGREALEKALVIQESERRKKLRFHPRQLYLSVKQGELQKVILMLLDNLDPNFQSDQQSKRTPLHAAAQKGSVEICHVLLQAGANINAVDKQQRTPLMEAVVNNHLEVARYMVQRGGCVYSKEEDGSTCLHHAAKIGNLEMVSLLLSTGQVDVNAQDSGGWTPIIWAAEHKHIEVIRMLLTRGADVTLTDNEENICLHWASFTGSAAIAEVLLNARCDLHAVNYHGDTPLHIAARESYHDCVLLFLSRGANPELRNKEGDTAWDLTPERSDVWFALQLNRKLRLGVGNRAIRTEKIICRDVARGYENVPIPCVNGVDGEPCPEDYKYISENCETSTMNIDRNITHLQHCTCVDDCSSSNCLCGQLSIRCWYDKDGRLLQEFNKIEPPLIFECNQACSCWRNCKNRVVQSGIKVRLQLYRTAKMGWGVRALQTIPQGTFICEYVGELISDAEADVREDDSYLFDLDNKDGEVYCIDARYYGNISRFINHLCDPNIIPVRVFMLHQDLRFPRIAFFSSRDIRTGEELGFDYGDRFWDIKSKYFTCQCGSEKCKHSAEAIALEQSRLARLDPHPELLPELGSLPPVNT

Histone deacetylase 1 = Histone deacetylase 1 (Homo sapiens, UniProt Q13547); assay: Inhibition of full length human C-terminal His-tagged/C-terminal Flag-tagged HDAC1 using fluorogenic acetylated peptide as substrate incubated for 30 mins by fluorescence plate reader assay
[3] = target: DNA (cytosine-5)-methyltransferase 1 (Homo sapiens, UniProt P26358); assay: Inhibition of human DNMT1 enzyme using polydeoxy-inosine polydeoxy-cytosine DNA as substrate incubated for 15 mins in presence of SAM by TR-FRET assay
[4] = target: T2, Protein deacetylase HDAC6 (Homo sapiens, UniProt Q9UBN7); assay: Inhibition of full length human N-terminal GST-tagged HDAC6 using fluorogenic acetylated peptide as substrate incubated for 30 mins by fluorescence plate reader assay
T2 sequence (Q9UBN7 whole entry): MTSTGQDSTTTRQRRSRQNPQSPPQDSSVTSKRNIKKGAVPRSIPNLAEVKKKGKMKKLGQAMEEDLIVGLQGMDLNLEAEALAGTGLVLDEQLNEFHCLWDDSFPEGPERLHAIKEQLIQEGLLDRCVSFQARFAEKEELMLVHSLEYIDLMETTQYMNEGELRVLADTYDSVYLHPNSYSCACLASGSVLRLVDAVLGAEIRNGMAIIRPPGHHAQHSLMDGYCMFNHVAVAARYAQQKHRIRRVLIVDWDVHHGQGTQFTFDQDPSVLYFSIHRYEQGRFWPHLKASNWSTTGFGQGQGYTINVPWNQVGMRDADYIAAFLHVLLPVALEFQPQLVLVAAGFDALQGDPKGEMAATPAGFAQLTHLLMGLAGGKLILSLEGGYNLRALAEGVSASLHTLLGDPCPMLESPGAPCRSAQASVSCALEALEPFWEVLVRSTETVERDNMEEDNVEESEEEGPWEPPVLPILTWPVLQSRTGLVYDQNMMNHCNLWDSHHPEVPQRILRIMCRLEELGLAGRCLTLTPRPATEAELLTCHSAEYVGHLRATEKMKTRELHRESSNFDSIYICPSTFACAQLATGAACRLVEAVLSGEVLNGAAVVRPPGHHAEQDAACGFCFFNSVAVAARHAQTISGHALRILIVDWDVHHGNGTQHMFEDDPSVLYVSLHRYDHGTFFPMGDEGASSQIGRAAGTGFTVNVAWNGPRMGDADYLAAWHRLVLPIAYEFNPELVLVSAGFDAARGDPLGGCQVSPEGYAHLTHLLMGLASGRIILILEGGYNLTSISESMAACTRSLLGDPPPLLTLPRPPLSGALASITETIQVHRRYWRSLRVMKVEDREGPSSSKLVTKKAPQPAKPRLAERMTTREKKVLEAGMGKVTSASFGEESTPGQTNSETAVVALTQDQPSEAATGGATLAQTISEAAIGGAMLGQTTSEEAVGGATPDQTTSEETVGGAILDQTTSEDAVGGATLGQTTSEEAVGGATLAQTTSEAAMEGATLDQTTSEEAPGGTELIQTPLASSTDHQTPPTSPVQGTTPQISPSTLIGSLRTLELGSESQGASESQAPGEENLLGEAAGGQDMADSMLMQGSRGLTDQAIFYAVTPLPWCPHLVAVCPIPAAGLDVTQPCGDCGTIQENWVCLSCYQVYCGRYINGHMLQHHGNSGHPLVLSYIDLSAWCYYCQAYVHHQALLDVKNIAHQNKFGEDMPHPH

Histone deacetylase 2 = Histone deacetylase 2 (Homo sapiens, UniProt Q92769)
[5] = target: Histone deacetylase 3/Nuclear receptor corepressor 2 (HDAC3/NCoR2) (Homo sapiens, UniProt O15379); assay: Inhibition of full length human C-terminal His-tagged HDAC3/human N-terminal GST-agged NCOR2 using fluorogenic acetylated peptide as substrate incubated for 30 mins by fluorescence plate reader assay; assay type: protein-complex assay
[6] = time hrs <=72, read-out: pGI50 (converted)

Sequence of Histone deacetylase 1 (Q13547 whole entry): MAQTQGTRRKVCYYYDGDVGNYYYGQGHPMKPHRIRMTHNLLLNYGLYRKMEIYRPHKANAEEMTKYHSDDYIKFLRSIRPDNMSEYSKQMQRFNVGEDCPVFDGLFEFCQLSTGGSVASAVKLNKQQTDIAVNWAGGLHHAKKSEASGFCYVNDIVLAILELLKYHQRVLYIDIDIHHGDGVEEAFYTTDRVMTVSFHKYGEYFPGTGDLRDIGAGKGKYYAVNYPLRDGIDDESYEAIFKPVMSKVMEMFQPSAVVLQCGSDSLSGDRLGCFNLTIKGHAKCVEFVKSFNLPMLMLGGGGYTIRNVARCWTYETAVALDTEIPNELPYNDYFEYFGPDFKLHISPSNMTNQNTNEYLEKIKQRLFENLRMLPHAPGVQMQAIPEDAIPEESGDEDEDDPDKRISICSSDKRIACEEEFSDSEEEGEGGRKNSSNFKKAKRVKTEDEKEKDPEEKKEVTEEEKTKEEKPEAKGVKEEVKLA
Sequence of Histone deacetylase 2 (Q92769 whole entry): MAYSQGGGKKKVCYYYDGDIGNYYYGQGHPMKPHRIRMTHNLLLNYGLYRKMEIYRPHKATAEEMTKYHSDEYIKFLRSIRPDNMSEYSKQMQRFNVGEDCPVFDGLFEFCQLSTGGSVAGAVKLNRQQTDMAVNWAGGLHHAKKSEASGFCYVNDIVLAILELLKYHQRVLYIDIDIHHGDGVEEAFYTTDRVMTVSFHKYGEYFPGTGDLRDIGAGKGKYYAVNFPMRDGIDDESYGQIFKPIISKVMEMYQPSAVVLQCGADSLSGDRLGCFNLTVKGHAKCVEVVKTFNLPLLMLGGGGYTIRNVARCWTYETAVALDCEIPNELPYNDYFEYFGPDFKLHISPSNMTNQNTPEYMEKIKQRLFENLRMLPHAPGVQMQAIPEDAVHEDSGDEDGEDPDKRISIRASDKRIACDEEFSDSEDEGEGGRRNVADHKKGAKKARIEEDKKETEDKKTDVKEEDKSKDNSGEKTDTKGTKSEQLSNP
Sequence of DNA (cytosine-5)-methyltransferase 1 (P26358 whole entry): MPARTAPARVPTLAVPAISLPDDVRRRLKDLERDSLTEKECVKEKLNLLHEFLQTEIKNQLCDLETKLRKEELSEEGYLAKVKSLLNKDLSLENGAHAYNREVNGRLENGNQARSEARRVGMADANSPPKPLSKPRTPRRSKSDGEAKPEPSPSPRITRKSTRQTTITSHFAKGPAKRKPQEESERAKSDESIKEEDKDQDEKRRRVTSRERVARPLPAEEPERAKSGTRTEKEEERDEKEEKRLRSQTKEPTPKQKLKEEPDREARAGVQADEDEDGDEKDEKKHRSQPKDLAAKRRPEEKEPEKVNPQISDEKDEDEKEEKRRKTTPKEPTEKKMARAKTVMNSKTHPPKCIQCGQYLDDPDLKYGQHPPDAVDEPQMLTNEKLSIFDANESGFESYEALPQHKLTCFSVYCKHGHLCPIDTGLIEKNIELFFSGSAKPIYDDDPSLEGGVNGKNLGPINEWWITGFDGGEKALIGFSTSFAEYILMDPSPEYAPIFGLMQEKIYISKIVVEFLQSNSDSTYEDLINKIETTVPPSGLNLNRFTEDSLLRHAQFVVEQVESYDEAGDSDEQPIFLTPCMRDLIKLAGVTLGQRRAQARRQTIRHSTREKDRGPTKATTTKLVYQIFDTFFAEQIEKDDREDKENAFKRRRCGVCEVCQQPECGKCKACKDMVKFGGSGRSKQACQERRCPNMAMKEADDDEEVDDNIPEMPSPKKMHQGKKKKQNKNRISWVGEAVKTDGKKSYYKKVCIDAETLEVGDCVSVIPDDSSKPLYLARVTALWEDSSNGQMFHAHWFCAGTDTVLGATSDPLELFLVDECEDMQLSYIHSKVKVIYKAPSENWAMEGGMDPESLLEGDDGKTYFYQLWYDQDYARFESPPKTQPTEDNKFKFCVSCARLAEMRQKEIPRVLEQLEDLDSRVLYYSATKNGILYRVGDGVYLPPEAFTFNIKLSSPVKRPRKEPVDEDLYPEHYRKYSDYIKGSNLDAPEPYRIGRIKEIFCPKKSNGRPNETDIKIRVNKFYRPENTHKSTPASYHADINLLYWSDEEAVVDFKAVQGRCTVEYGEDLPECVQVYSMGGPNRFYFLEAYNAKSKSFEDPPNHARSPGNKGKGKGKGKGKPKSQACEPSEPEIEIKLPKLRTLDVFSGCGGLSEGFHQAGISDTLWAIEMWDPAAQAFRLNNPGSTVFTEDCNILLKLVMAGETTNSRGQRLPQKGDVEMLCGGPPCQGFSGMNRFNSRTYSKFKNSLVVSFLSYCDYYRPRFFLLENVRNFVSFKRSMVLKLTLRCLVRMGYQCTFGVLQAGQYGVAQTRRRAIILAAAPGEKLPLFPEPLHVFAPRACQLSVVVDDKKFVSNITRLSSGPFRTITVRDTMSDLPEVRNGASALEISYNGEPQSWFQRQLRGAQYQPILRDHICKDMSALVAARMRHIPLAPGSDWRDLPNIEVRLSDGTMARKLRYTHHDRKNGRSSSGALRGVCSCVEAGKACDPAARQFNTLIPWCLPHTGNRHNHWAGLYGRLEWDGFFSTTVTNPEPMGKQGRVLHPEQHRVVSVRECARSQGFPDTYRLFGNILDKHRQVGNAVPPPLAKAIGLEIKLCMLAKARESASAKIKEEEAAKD

SMILES	LC50 (THLE-2)	pLC50 (THLE-2)	Papp at 18 h [1]	GI50 (MM1.S; time hrs <=72, read-out: GI50)	GI50 (MM1.S; [6])	IC50 [2]	IC50 (Histone deacetylase 1)	IC50 [3]	IC50 [4]	IC50 (Histone deacetylase 2)	IC50 [5]
COc1cc2c(NCC3CCN(c4ccc(C(=O)NO)cc4)CC3)cc(-c3ccc(C)o3)nc2cc1OCCCN1CCCC1	9.7 µM	5.01	0.5 nm/s	3.76 µM	3.72 µM	0.269 µM	0.078 µM	0.417 µM	0.067 µM		
COc1cc2nc(-c3ccc(C)o3)nc(NCC3CCN(c4ncc(C(=O)NO)cn4)CC3)c2cc1OC						> 10 µM	0.007 µM	> 10 µM	0.506 µM	0.038 µM	0.021 µM
COc1cc2nc(-c3ccc(C)o3)cc(NCC3CCN(C4CC(C(=O)NO)C4)CC3)c2cc1OC (configuration not stated)	10.41 µM	4.98	0.68 nm/s	1.99 µM	2 µM	> 10 µM	0.453 µM	0.54 µM	3.18 µM		
COc1cc2c(NCc3ccc(-c4ccc(C(=O)NO)cc4)cc3)cc(-c3ccc(C)o3)nc2cc1OCCCN1CCCC1	13.5 µM	4.87	1.1 nm/s	1.81 µM	1.82 µM	2.24 µM	0.045 µM	2.57 µM	0.127 µM		
COc1cc2c(NC3CCN(C)CC3)cc(-c3ccc(C)o3)nc2cc1OCCCN1CCCC1	1.78 µM	5.75		1.04 µM	1.07 µM		> 10 µM		> 10 µM	> 10 µM	> 10 µM
COc1cc2c(NCC3CCC(C(=O)NO)CC3)cc(-c3ccc(C)o3)nc2cc1OCCCN1CCCC1 (configuration not stated)	26.1 µM	4.58		> 10 µM	> 10 µM	0.055 µM	0.022 µM	0.531 µM	0.034 µM	0.159 µM	0.109 µM
COc1cc2c(NCc3ccc(C(=O)NO)cc3)cc(-c3ccc(C)o3)nc2cc1OCCCN1CCCC1	11.3 µM	4.95	1 nm/s	4.5 µM	4.47 µM	0.471 µM	0.009 µM	0.795 µM	0.011 µM	0.06 µM	0.021 µM
